Source: PubChem BioAssay AID493070 (Broad Institute, 2011)
Unmarked numbers belong to inactive results. Active and inactive are the calls of the source.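 The calls were made as follows: active = growth signal loss with fitted half-maximal concentration up to ten times the top valid dose; inconclusive = flat curve with 30 to 70% inhibition, or poor fit; inactive = the rest, including opposite-direction effects.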

Assay: single-agent antifungal toxicity against Candida – Alamar Blue fluorescence, dry powder, set 5, counter-screen, dose response (AID 493070)
Conditions: C. albicans CaCi-2 growth, 48 h; series mostly up to 26 µM
How it was run: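 Material: fluconazole-resistant clinical Candida albicans isolate CaCi-2, fluconazole-free counterscreen; Dosing: pinned compound; Incubation: 48 h growth at 37 °C, 2 h dye step; Signal: Alamar Blue fluorescence, Ex 544/Em 590 nm; Read-out: fungal growth from Alamar Blue RFU, signal loss indicating broad toxicity.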
In the case of `COC(=O)Cn1c(-c2ccccc2)nc2ccccc21`, the outcome was “inactive”.
For `COc1ccc2c(c1)c1nc3n(c(=O)c1n2CC(=O)N1CCC(Cc2ccccc2)CC1)CCS3`, the outcome was “inactive”.
In the case of `CC1CCN(C(=O)Cn2c3ccccc3c3nc4n(c(=O)c32)CCCS4)CC1`, the outcome was “inactive”.
For `O=c1c2[nH]c3ccc(F)cc3c2nc2n1CCS2`, the outcome was “inactive”.
With `O=c1c2[nH]c3ccccc3c2nc2n1CCS2` the outcome was “inactive”.
With `O=C(Cn1c2ccc(F)cc2c2nc3n(c(=O)c21)CCS3)N1CCCCCC1` the outcome was “inactive”.
In the case of `O=C(Cn1c2ccccc2c2nc3n(c(=O)c21)CCS3)NCCc1ccc(Cl)cc1`, the outcome was “inactive”.
With `O=C(O)Cn1nc(-c2ccccc2)c2ccccc21` the outcome was “inactive”.
For `COc1ccc(NC(=O)Cn2c3ccccc3c3nc4n(c(=O)c32)CCS4)cc1`, the outcome was “inactive”.
In the case of `O=C(Cn1c2ccc(F)cc2c2nc3n(c(=O)c21)CCS3)N1CCCC1`, the outcome was “inactive”.
For `COC(=O)Cn1nc(-c2ccccc2)c2ccccc21`, the outcome was “inactive”.
For `O=C(Cn1c2ccccc2c2nc3n(c(=O)c21)CCCS3)c1ccc(F)cc1`, the outcome was “inactive”.
With `O=C(Cn1c2ccccc2c2nc3n(c(=O)c21)CCS3)N1CCOCC1` the outcome was “inactive”.
With `O=C(Cn1c2ccccc2c2nc3n(c(=O)c21)CCS3)N1CCCC1` the outcome was “inactive”.
With `O=C(Cn1c2ccccc2c2ccncc21)N1CCCCC1` the outcome was “inactive”.
For `O=C(Cn1c2ccc(F)cc2c2nc3n(c(=O)c21)CCS3)N1CCCCC1`, the outcome was “inactive”.
With `N#Cc1cccc(N2CCN(C(=O)c3ccc(Cl)cc3)CC2)n1` the outcome was “inactive”.
For `O=C(Cn1c2ccccc2c2nc3n(c(=O)c21)CCS3)N1CCCCC1`, the outcome was “inactive”.
In the case of `COC(=O)Cn1nc(-c2ccc(C)cc2)c2ccccc21`, the outcome was “inactive”.
For `CC1CCN(C(=O)Cn2c3ccc(F)cc3c3nc4n(c(=O)c32)CCCS4)CC1`, the outcome was “inactive”.
In the case of `CC1CCN(C(=O)Cn2c3ccccc3c3nc4n(c(=O)c32)CCS4)CC1`, the outcome was “inactive”.
Work on `COc1ccc2c(c1)c1nc3n(c(=O)c1n2CC(=O)N1CCC(C)CC1)CCS3` yielded an activity change, negative = inhibition of 0.019% [at 2.6 µM].
With `COC(=O)Cn1nc(-c2ccc(Cl)cc2)c2ccccc21` the outcome was “inactive”.
In the case of `CCN(CC)C(=O)Cn1c2ccccc2c2nc3n(c(=O)c21)CCS3`, the outcome was “inactive”.
In the case of `CCN(CC)C(=O)Cn1c2ccc(F)cc2c2nc3n(c(=O)c21)CCS3`, the outcome was “inactive”.
